Experimental data taken from ChEMBL document CHEMBL2331363, “Synthesis of a 2,4,6-trisubstituted 5-cyano-pyrimidine library and evaluation of its immunosuppressive activity in a Mixed Lymphocyte Reaction assay” (Bioorg Med Chem, 2013).

Assays:
[1] = Immunosuppressive activity in human RPMI1788 cells cocultured with human PBMC assessed as inhibition of [3H]thymidine incorporation incubated for 6 days prior to [3H]thymidine addition measured after 18 hrs by liquid scintillation counting; format: functional, cell-based; conditions: RPMI-1788
Summary of the method: (§1)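 Effector PBMCs from heparinized healthy-donor blood were isolated over Lymphoprep and held at 1.2 × 10⁶ cells/mL in RPMI-1640 with 10% heat-inactivated FCS. Mitomycin-treated stimulator cells were at 0.45 × 10⁶ cells/mL. Cells were mixed with diluted compound and cultured at 37 °C, 5% CO₂. (methyl-³H)thymidine was added for the final 18 h, and filter-harvested cpm were counted by scintillation. Compounds were screened at one concentration, then dose-response IC₅₀ was determined. Values are means of two independent experiments.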

[2] = Immunosuppressive activity in human RPMI1788 cells cocultured with human PBMC assessed as inhibition of [3H]thymidine incorporation at 10 uM incubated for 6 days prior to [3H]thymidine addition measured after 18 hrs by liquid scintillation counting; format: functional; conditions: RPMI-1788; summary of the method: as §1
[3] = Growth inhibition of human Jurkat T cells at 10 uM after 48 hrs by WST1 assay; format: cell-based
Summary of the method: (§2)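 Jurkat T cells were seeded at 5.10⁴ cells per well and exposed to serial compound dilutions for 48 h at 37 °C and 5% CO₂. Part of the medium was removed, WST-1 tetrazolium salt was added, and cells were incubated further. Absorbance was read at 450 nm. Results are % cytotoxicity at each concentration, with CC₅₀ calculated.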

[4] = Cytotoxicity against human Jurkat T cells after 48 hrs by WST1 assay; format: cell-based; summary of the method: as §2

Row | Compound | IC50 [1] [µM] | inhibition at 10 µM [2] [%] | inhibition at 48 h, 10 µM [3] [%] | CC50 at 48 h [4] [µM]
1 | N#Cc1c(-c2ccc(Cl)cc2)nc(Nc2ccc(Cl)cc2)[nH]c1=O | > 10 | 18 |  | 
2 | CCCCCCSc1nc(-c2ccc(OC)cc2)c(C#N)c(N2CCOCC2)n1 | 5.3 | 69 | 13 | > 10
3 | COc1ccc(-c2nc(Nc3ccc(Cl)cc3)[nH]c(=O)c2C#N)cc1 | > 10 | 0 |  | 
4 | CCn1c(SCc2ccccc2)nc(-c2ccc(Cl)cc2)c(C#N)c1=O | > 10 | 5 |  | 
5 | COc1ccc(-c2nc(SCc3ccccc3)nc(N3CCC(C)CC3)c2C#N)cc1 | > 10 | 35 |  | 
6 | CC(C)Nc1nc(Nc2ccc(Cl)cc2)nc(-c2ccccc2)c1C#N | 5.7 | 72 |  | 
7 | C=CCSc1nc(-c2ccc(OC)cc2)c(C#N)c(N2CCOCC2)n1 | 3.4 | 82 | 5 | > 10
8 | N#Cc1c(OCc2ccccc2)nc(Nc2ccc(Cl)cc2)nc1-c1ccc(Cl)cc1 | > 10 | 26 |  | 
9 | COc1ccc(-c2nc(SCc3ccccc3)nc(N3CCC(Cc4ccccc4)CC3)c2C#N)cc1 | > 10 | 31 |  | 
10 | COc1ccc(-c2nc(SCCc3ccccc3)nc(N3CCOCC3)c2C#N)cc1 | 3.9 | 62 | 9 | > 10
11 | N#Cc1c(NC2CCCCC2)nc(Nc2ccc(Cl)cc2)nc1-c1ccc(Cl)cc1 | > 10 | 1 |  | 
12 | CCCn1c(SCc2ccccc2)nc(-c2cccc(Cl)c2)c(C#N)c1=O | > 10 | 9 |  | 
13 | N#Cc1c(-c2ccc(Cl)cc2)nc(Nc2ccc(Cl)cc2)nc1N1CCOCC1 | > 10 | 45 |  | 
14 | CCOc1nc(SCc2ccccc2)nc(-c2cccc(Cl)c2)c1C#N | > 10 | 10 |  | 
15 | N#Cc1c(-c2ccc(Cl)cc2)nc(Nc2cccc(F)c2)[nH]c1=O | > 10 | 0 |  | 
16 | COc1ccc(-c2nc(SCc3ccccc3)nc(N3CCC(C(N)=O)CC3)c2C#N)cc1 | 4.9 | 73 | 12 | > 10
17 | CCc1cccc(Nc2nc(-c3ccc(Cl)cc3)c(C#N)c(=O)[nH]2)c1 | > 10 | 33 |  | 
18 | N#Cc1c(OCc2ccccc2)nc(SCc2ccccc2)nc1-c1ccc(Cl)cc1 | > 10 | 22 |  | 
19 | CCCCSc1nc(-c2ccc(OC)cc2)c(C#N)c(N2CCOCC2)n1 | 2.3 | 67 | 13 | > 10

Row | Compound | IC50 [1] [µM] | inhibition at 10 µM [2] [%] | inhibition at 48 h, 10 µM [3] [%] | CC50 at 48 h [4] [µM]
20 | COc1ccc(-c2nc(SCc3ccccc3)nc(N3CCSCC3)c2C#N)cc1 | > 10 | 13 |  | 
21 | COc1ccc(-c2nc(SCc3ccccc3)nc(N3CCC(C(=O)c4ccccc4)CC3)c2C#N)cc1 | 2.1 | 63 | 2 | > 10
22 | CCOc1nc(SCc2ccccc2)nc(-c2ccc(Cl)cc2)c1C#N | > 10 | 13 |  | 
23 | COc1nc(SCc2ccccc2)nc(-c2ccc(Cl)cc2)c1C#N | > 10 | 10 |  | 
24 | N#Cc1c(-c2ccc(Cl)cc2)nc(SCc2ccccc2)nc1N1CCC(C(=O)c2ccccc2)CC1 | 9.8 | 55 | 6 | > 10
25 | N#Cc1c(-c2ccccc2)nc(Nc2ccc(Cl)cc2)[nH]c1=O | > 10 | 0 |  | 
26 | COc1ccc(-c2nc(SC)nc(N3CCOCC3)c2C#N)cc1 | 4.9 | 80 | 6 | > 10
27 | Cc1ccc(Nc2nc(-c3ccc(Cl)cc3)c(C#N)c(=O)[nH]2)cc1 | > 10 | 20 |  | 
28 | CCOc1nc(Nc2ccc(Cl)cc2)nc(-c2ccccc2)c1C#N | > 10 | 38 |  | 
29 | N#Cc1c(-c2ccc(Cl)cc2)nc(SCc2ccccc2)nc1N1CCC(Cc2ccccc2)CC1 | > 10 | 17 |  | 
30 | COc1ccc(-c2nc(SCc3ccccc3)nc(NCc3cccs3)c2C#N)cc1 | 5 | 65 | 13 | > 10
31 | N#Cc1c(-c2cccc(Cl)c2)nc(SCc2ccccc2)nc1N1CCOCC1 | 5.5 | 80 | 15 | > 10
32 | N#Cc1c(-c2ccccc2)nc(Nc2ccc(Cl)cc2)nc1N1CCCCC1 | 6.2 | 70 | 9 | > 10
33 | COc1ccc(-c2nc(SCc3ccccc3)nc(N3CCC(c4ccccc4)CC3)c2C#N)cc1 | > 10 | 31 |  | 
34 | N#Cc1c(-c2ccc(Cl)cc2)nc(Nc2ccc(Cl)cc2)nc1N1CCCCC1 | > 10 | 15 |  | 
35 | Cc1ccc(Nc2nc(-c3ccc(Cl)cc3)c(C#N)c(N3CCCCC3)n2)cc1 | > 10 | 0 |  | 
36 | COc1ccc(-c2nc(SCc3ccccc3)n(C)c(=O)c2C#N)cc1 | > 10 | 5 |  | 
37 | N#Cc1c(NC2CCCCC2)nc(SCc2ccccc2)nc1-c1ccc(Cl)cc1 | 6.4 | 56 | 0 | > 10
38 | Cc1ccc(Nc2nc(-c3ccccc3)c(C#N)c(N3CCCCC3)n2)cc1 | 4.3 | 88 | 10 | > 10

Row | Compound | IC50 [1] [µM] | inhibition at 10 µM [2] [%] | inhibition at 48 h, 10 µM [3] [%] | CC50 at 48 h [4] [µM]
39 | CCn1c(SCc2ccccc2)nc(-c2ccc(OC)cc2)c(C#N)c1=O | > 10 | 12 |  | 
40 | Cc1ccc(Nc2nc(-c3ccccc3)c(C#N)c(=O)[nH]2)cc1 | > 10 | 11 |  | 
41 | Cn1c(SCc2ccccc2)nc(-c2cccc(Cl)c2)c(C#N)c1=O | > 10 | 7 |  | 
42 | CCOc1nc(SCc2ccccc2)nc(-c2ccc(OC)cc2)c1C#N | > 10 | 46 |  | 
43 | N#Cc1c(-c2ccc(Cl)cc2)nc(Nc2ccccc2)[nH]c1=O | > 10 | 8 |  | 
44 | N#Cc1c(-c2cccc(Cl)c2)nc(Nc2ccc(Cl)cc2)[nH]c1=O | > 10 | 14 |  | 
45 | N#Cc1c(-c2ccc(Cl)cc2)nc(SCc2ccccc2)nc1N1CCOCC1 | 8.3 | 63 | 5 | > 10
46 | Cn1c(SCc2ccccc2)nc(-c2ccc(Cl)cc2)c(C#N)c1=O | > 10 | 0 |  | 
47 | CCCOc1nc(Nc2ccc(Cl)cc2)nc(-c2ccccc2)c1C#N | > 10 | 44 |  | 
48 | COc1ccc(-c2nc(SCc3ccccc3)nc(NCc3ccccc3)c2C#N)cc1 | 2.5 | 73 | 5 | > 10
49 | COc1nc(Nc2ccc(Cl)cc2)nc(-c2ccc(Cl)cc2)c1C#N | > 10 | 0 |  | 
50 | N#Cc1c(-c2ccc(Cl)cc2)nc(SCc2ccccc2)n(Cc2ccccc2)c1=O | > 10 | 14 |  | 
51 | CCOc1nc(Nc2ccc(Cl)cc2)nc(-c2ccc(Cl)cc2)c1C#N | > 10 | 0 |  | 
52 | CC(C)Nc1nc(Nc2ccc(Cl)cc2)nc(-c2ccc(Cl)cc2)c1C#N | > 10 | 0 |  | 
53 | COc1ccc(-c2nc(SCc3ccccc3)nc(NCCc3ccccc3)c2C#N)cc1 | > 10 | 11 |  | 
54 | N#Cc1c(-c2ccc(Cl)cc2)nc(SCc2ccccc2)nc1N1CCC(C(N)=O)CC1 | 6.4 | 57 | 19 | > 10
55 | CC(C)Nc1nc(SCc2ccccc2)nc(-c2ccc(Cl)cc2)c1C#N | > 10 | 48 |  | 
56 | COc1ccc(-c2nc(SCc3ccc(Br)cc3)nc(N3CCOCC3)c2C#N)cc1 | > 10 | 36 |  | 
57 | N#Cc1c(-c2ccc(Cl)cc2)nc(SCc2ccccc2)nc1N1CCCC(C(N)=O)C1 (stereo unspecified) | > 10 | 64 |  | 
